What was measured:
T47D = experiment: Selectivity ratio of IC50 for progesterone receptor in human T47D cells to IC50 for glucocorticoid receptor in human A549 cells; type: cell-based
Method in brief: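 Ratio calculated by dividing the IC50 from the T47D alkaline phosphatase assay by the IC50 from the A549 cell-based functional assay, with both measured in this work. It serves as an index of how well PR and GR antagonism are separated. Mifepristone was run alongside as the reference compound.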

Glucocorticoid receptor = biological target: T1, Glucocorticoid receptor (Homo sapiens, UniProt P04150); experiment: Antagonist activity at glucocorticoid receptor in human A549 cells assessed as inhibition of dexamethasone-induced transcription at GRE after 24 hrs by luciferase reporter gene assay; type: functional, cell-based
T1 sequence (P04150 whole entry): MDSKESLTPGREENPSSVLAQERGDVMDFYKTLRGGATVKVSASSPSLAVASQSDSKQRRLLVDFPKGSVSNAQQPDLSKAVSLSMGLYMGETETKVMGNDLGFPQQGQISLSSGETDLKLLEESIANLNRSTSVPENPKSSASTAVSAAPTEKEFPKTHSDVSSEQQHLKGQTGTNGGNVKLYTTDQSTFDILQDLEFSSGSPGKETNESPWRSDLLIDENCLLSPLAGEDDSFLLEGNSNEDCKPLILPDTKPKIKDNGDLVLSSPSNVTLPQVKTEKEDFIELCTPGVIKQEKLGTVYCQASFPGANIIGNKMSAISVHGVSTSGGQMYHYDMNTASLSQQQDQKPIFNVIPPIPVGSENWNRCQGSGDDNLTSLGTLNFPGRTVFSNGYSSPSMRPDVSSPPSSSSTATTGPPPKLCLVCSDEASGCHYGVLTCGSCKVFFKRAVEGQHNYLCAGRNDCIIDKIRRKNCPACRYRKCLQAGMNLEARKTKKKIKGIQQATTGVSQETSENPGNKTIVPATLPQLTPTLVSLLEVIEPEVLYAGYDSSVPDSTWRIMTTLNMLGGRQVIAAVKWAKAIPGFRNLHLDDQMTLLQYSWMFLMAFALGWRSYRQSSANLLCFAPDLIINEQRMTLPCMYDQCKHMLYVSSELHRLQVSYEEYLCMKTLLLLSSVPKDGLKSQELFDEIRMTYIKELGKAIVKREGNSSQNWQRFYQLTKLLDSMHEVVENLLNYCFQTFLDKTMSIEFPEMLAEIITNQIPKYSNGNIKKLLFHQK

Progesterone receptor = biological target: T2, Progesterone receptor (Homo sapiens, UniProt P06401); experiment: Antagonist activity at progesterone receptor in human T47D cells assessed as inhibition of progesterone-induced alkaline phosphatase activity after 24 hrs by luminescence based assay; type: functional, cell-based
T2 sequence (P06401 whole entry): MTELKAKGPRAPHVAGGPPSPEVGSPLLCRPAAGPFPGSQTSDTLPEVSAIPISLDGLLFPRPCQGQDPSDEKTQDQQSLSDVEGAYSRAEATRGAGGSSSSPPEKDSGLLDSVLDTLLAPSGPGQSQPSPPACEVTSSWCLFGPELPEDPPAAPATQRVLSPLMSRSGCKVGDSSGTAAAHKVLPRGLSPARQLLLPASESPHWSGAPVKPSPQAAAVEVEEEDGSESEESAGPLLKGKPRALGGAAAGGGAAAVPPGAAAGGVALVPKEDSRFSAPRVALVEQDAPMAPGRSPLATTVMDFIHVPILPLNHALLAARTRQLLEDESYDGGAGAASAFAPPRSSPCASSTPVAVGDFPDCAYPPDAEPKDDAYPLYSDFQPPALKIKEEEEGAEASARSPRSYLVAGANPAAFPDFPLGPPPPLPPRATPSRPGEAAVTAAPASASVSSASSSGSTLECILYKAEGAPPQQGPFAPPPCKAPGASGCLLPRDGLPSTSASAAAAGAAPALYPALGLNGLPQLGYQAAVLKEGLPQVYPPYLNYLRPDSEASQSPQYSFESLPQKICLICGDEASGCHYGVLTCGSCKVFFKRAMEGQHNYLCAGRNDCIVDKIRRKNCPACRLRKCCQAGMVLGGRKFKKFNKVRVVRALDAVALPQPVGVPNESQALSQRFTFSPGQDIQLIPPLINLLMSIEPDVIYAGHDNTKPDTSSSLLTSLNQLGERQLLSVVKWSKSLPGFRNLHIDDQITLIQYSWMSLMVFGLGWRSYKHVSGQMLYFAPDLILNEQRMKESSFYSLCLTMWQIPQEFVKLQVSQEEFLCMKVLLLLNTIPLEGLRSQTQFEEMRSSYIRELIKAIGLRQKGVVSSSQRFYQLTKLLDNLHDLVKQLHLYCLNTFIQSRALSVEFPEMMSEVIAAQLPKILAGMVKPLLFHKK

Compound	IC50 (Glucocorticoid receptor) [nM]	IC50 (Progesterone receptor) [nM]	Ratio IC50 (T47D)
CC#C[C@]1(O)CC[C@H]2[C@@H]3CCC4=CC(=O)CCC4=C3[C@@H](c3ccc(N(C)C)cc3)C[C@@]21C	–	–	0.9
CC#C[C@]1(NC=O)CC[C@H]2[C@@H]3CCC4=CC(=O)CCC4=C3[C@@H](c3ccc4oc(C(F)(F)F)nc4c3)C[C@@]21C	142	46	0.3
CC#C[C@]1(O)CC[C@H]2[C@@H]3CCC4=CC(=O)CCC4=C3[C@@H](c3ccc4ocnc4c3)C[C@@]21C	45	101	2.2
CC#C[C@]1(NC=O)CC[C@H]2[C@@H]3CCC4=CC(=O)CCC4=C3[C@@H](c3ccc4ocnc4c3)C[C@@]21C	60	41	0.7

Further lines, with some results ahead:

IC50 (Glucocorticoid receptor) [nM]	IC50 (Progesterone receptor) [nM]	Compound	Ratio IC50 (T47D)
61	85	CC#C[C@]1(O)CC[C@H]2[C@@H]3CCC4=CC(=O)CCC4=C3[C@@H](c3ccc4oc(C(F)(F)F)nc4c3)C[C@@]21C	1.4
13	65	CC#C[C@]1(O)CC[C@H]2[C@@H]3CCC4=CC(=O)CCC4=C3[C@@H](c3ccc4oc(CC)nc4c3)C[C@@]21C	5
23	35	CC#C[C@]1(O)CC[C@H]2[C@@H]3CCC4=CC(=O)CCC4=C3[C@@H](c3ccc4oc(C)nc4c3)C[C@@]21C	1.5

Source: ChEMBL document CHEMBL1949497, “Synthesis and antihormonal properties of novel 11β-benzoxazole-substituted steroids” (Bioorg Med Chem Lett, 2012)
